CHRM4 agonist: human M4 muscarinic receptor agonists, primary screen, CHO-K1 cells, Fluo-8 calcium fluorescence; AID 624127, 2012; activation, % at 3 µM; Muscarinic acetylcholine receptor M4 (Homo sapiens), P08173; actives 0.14% (n = 360,000); CHO-K1 hM4/Gqi5; vehicle 0%, full acetylcholine response 100%;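 active = activation above the run mean over all test wells plus 3 SD, cut at about 32% in these data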;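 note: peak over basal fluorescence ratio per well then scaled between controls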
M4 antag: human M4 muscarinic receptor antagonists, primary screen, CHO cells, Fluo-8 calcium fluorescence; Muscarinic acetylcholine receptor M4 (Homo sapiens), P08173; CHO-hM4 cells, ACh EC80; inhibition, % at 3 µM; actives 0.73% (n = 360,000);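 active = inhibition above its plate's cutoff, the mean inhibition of sample wells plus 3 SD, cut at about 27% in these data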
M5 PAM: human M5 muscarinic receptor positive allosteric modulators, primary screen, CHO-K1 cells, Fluo-8 calcium fluorescence; Muscarinic acetylcholine receptor M5 (Homo sapiens), P08912; CHO-K1 hM5, ACh EC20 PAM; 0% = ACh EC20, 100% = ACh EC100; activation, % at 3 µM; actives 0.3% (n = 360,000); AID 624038, 2012;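 active = activation above the run cutoff, the mean activation of all test compounds plus 3 SD, cut at about 18% in these data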
Target sequence (P08912 whole entry, looked up): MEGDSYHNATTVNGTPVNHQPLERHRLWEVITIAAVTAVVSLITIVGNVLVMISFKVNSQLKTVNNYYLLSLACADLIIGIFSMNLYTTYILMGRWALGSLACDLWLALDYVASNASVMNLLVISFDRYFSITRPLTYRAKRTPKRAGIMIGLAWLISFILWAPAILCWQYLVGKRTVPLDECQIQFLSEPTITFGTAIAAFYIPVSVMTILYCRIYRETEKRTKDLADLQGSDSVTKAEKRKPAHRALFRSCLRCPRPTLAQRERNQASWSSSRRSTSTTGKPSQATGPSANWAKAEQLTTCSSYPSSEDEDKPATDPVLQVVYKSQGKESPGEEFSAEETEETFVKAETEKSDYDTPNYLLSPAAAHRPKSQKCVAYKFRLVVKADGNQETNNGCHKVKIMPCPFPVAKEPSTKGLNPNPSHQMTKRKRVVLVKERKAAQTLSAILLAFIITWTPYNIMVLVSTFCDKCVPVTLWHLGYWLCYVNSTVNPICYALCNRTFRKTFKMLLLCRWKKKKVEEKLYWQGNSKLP
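System: CHO-K1 cell line with stable human muscarinic M5 receptor expression | Also added: EC20 acetylcholine as agonist stimulus | Compound: One concentration, 3 µM final (nominal) | Timing: Fluo-8 loading 80 min at 37 °C plus 30 min room temperature | Measured by: Fluo-8 calcium dye fluorescence, kinetic read | Read-out basis: % activation, ACh-normalized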
CHRM5 agonist: human M5 muscarinic receptor agonists, primary screen, CHO-K1 cells, Fluo-8 calcium fluorescence; CHO-K1 hM5 cells; 0% DMSO wells, 100% maximal acetylcholine response; actives 0.19% (n = 360,000); activation, % at 3 µM;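 active = activation above the run's mean over test compounds plus 3 SD, cut at about 23% in these data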;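 note: signal is peak over basal fluorescence ratio across the kinetic read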
M5 antag: human M5 muscarinic receptor antagonists, primary screen, CHO cells, Fluo-8 calcium fluorescence | Muscarinic acetylcholine receptor M5 (Homo sapiens), P08912 | CHO-hM5 cells, ACh EC80 | inhibition, % at 3 µM | actives 0.59% (n = 360,000);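 active = inhibition above a per-plate cutoff, the mean of that plate's test compounds plus 3 SD, cut at about 27% in these data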
M4 PAM: human M4 muscarinic receptor positive allosteric modulators, primary screen, CHO-K1 cells, Fluo-8 calcium fluorescence | Muscarinic acetylcholine receptor M4 (Homo sapiens), P08173 | CHO-K1 hM4/Gqi5, ACh EC20; 0% = ACh EC20, 100% = maximal ACh | activation, % at 3 µM | actives 0.4% (n = 360,000);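 active = activation above its plate's cutoff, the mean activation of sample wells plus 3 SD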
A number is an active result; – = inactive. Shown are actives, neighbours in structure and some others; about 1.8% of the full set was active somewhere.

SMILES	CHRM4 agonist	M4 antag	M5 PAM	CHRM5 agonist	M5 antag	M4 PAM
CN(C)CCCN(C(=O)c1cc2cc([N+](=O)[O-])ccc2s1)c1nc2cc3c(cc2s1)OCCO3	–	–	–	–	–	–
C=C1c2cc(C)ccc2NC(=O)N1c1ccc(C)cc1	–	–	–	–	–	29
O=C(/C=C/c1ccccc1Cl)N1CCOCC1	–	–	–	–	–	–
CCOc1ccc(NS(=O)(=O)c2ccc(C(=O)N3CCCC(C)C3)cc2)cc1 (stereo unspecified)	35.9	–	–	35.9	–	–
O=C(NNC1=NCCCCC1)c1cccc([N+](=O)[O-])c1	–	–	19	–	–	–
O=C(CN1CCN(S(=O)(=O)c2ccccc2)CC1)NCCc1ccccc1	–	–	–	–	–	–
CC(C)C(O)(C#CCN1CCCCCC1)c1ccccc1 (stereo unspecified)	–	54.0	–	–	60.0	–
Cc1nc2nc(SCC(=O)NCCCN3CCCCCC3)nn2c(C)c1Cc1ccccc1	–	38	–	–	–	–
Cc1cccc(C)c1NS(=O)(=O)c1ccc2c(c1)NC(=O)CO2	–	–	19.2	–	–	–
CCOC(=O)Cn1cc(C(=O)C(=O)N2CCOCC2)c2ccccc21	–	–	–	–	–	–
COc1ccc(CN(C(=O)CSc2nnc(-c3ccc(F)cc3)o2)c2ccc(F)cc2)cc1	–	–	–	–	–	–
Cc1ccc(C(=O)NC(=S)NNC(=O)c2ccccc2O)cc1	–	–	–	–	–	–
CCN(CC)Cc1ccccc1Sc1ccccc1	–	53	–	–	99	–
O=C(NCC(c1ccco1)N1CCCC1)c1ccccc1Sc1ccc(C(F)(F)F)cc1[N+](=O)[O-] (stereo unspecified)	–	–	–	–	–	–
O=C(O)CC1(O)C(=O)N(Cc2ccccc2)c2ccccc21 (stereo unspecified)	–	–	–	–	–	–
CC(C)(C)C(=O)OCc1nc(-c2ccc(C(F)(F)F)cc2)cs1	–	–	19	–	–	–
COc1ccc(CNC(=O)COC(=O)CN2C(=O)NC3(CCCC3)C2=O)cc1	–	–	–	–	–	–
O=C(Nc1c(C(=O)N2CCC(N3CCCCC3)CC2)oc2ccccc12)c1ccc(F)cc1	–	–	–	–	–	–
COc1cc(C(=O)NNC(=O)COc2ccc(Br)cc2)ccc1OCC(=O)N1CCOCC1	–	–	–	–	–	–
COc1cc(NC(=O)CSc2nnc3ccccn23)cc(OC)c1OC	–	–	–	–	–	–
CCCN1C=CC(=CC=C(C#N)C#N)C=C1	–	–	–	31.0	–	–
O=C(CN1CCN(c2ccccn2)CC1)N1c2ccccc2Sc2ccc(C(F)(F)F)cc21	–	–	–	–	–	–
CC1(C(=O)NS(=O)(=O)c2cccc(F)c2)CCN1C(=O)Cc1cccc2ccccc12 (stereo unspecified)	–	–	–	–	–	–
CCN(CC)c1ccc(C(=C2C=CC(=[N+](CC)CC)C=C2)c2ccc(N(CC)CC)cc2)cc1	–	43	–	–	36	–
S=C(NCc1ccc(Cl)cc1)NC1CCN(Cc2ccccc2)CC1	45	27	–	–	–	–
SMILES	CHRM4 agonist	M4 antag	M5 PAM	CHRM5 agonist	M5 antag	M4 PAM
CC(=O)c1ccc(N2CCN(C(=O)c3ccc(Cl)c(NC4=NC5CS(=O)(=O)CC5S4)c3)CC2)cc1 (stereo unspecified)	–	–	21	–	29	48
C[C@@H](NC(=O)c1nc[nH]c1C(=O)N(C)Cc1ccccc1)c1ccccc1	–	–	–	–	–	–
O=C(NCC1CCCN1S(=O)(=O)c1cccs1)C(=O)Nc1ccccc1Cl (stereo unspecified)	–	–	–	–	–	–
CCS(=O)(=O)N1CCN(C(=O)c2ccco2)CC1	–	–	–	–	–	–
CC(C)(C)c1ccc(C(=O)NCC2CCCN2S(=O)(=O)c2ccccc2)cc1 (stereo unspecified)	–	–	–	–	–	–
Cc1ccc(S(=O)(=O)N2CCCCC2)cc1NC(=O)CNC(C)c1ccc(Cl)c(Cl)c1 (stereo unspecified)	–	–	–	–	–	–
O=[N+]([O-])c1cc(Cl)cc(/C=N/n2cnnc2)c1O	–	–	25	–	–	–
O=C(O)c1cccc(Nc2nc(Nc3ccccc3)nc(N3CCCC3)n2)c1	–	–	–	–	–	25
CCc1sc(C(=O)N2CCc3cc(OC)c(OC)cc3C2CC(=O)O)cc1C (stereo unspecified)	–	–	–	–	–	–
Cc1noc(C)c1C(=O)Nc1ccc(S(=O)(=O)N2CCCCC2)cc1	–	–	–	–	–	16
O=C(c1ccc(Cl)cc1)C1CCCN(Cc2cnn(-c3ccccc3)c2)C1 (stereo unspecified)	–	–	–	–	–	–
CCOc1ccc(CNc2nc3ccccc3n2C)cc1	–	–	21.3	–	–	–
CCN(C(=O)COC(=O)c1ccccc1Oc1ccccc1)c1c(N)n(Cc2ccccc2)c(=O)[nH]c1=O	–	–	–	–	–	25
COc1cc(NC(=S)NCCN2CCOCC2)cc(OC)c1	–	–	–	–	–	23
COC(=O)C1=C(C(=O)OC)[C@]2([C@H]3CC=CCN[C@@H](Cc4ccccc4)C(=O)N3Cc3ccccc3)C=C[C@H]1O2	–	–	–	–	–	–
Nc1[nH]c(C(=O)c2ccccc2)c(-c2cccc3ccccc23)c1C(=O)NCc1ccccc1	–	–	–	–	–	–
Nc1[nH]n2c(=O)cc(-c3ccccc3)nc2c1N=Nc1ccccc1	–	–	–	–	–	–
COc1ccc(/C=N/NC(=O)c2cccc([N+](=O)[O-])c2)cc1OC(=O)c1ccc(C)cc1	–	–	56.7	–	–	–
CC(C)c1ccc(CNC(=O)C(=O)Nc2nccs2)cc1	–	–	–	–	–	–
COc1cc(N(Cc2ccccc2)Cc2ccccc2)c2ncn(C(C)C)c2c1	–	–	–	–	–	–
O=C(Nc1ccc(Cl)cc1)Nc1nnc(CSCc2ccccc2)s1	–	–	–	–	–	29
O=C1C2C3C=CC(CO)(O3)C2C(=O)N1c1ccccc1-c1ccccc1 (stereo unspecified)	–	27.4	–	–	–	–
Cc1c(C(=O)Nc2ccccc2F)sc2ncn(CC(=O)N3CCCCC3)c(=O)c12	–	–	–	–	–	–

Screens deposited in PubChem by The Scripps Research Institute Molecular Screening Center.
